The assay has as its target T1, recombinant Lyp (Homo sapiens, UniProt Q9Y2R2).
T1 sequence (Q9Y2R2 2-309): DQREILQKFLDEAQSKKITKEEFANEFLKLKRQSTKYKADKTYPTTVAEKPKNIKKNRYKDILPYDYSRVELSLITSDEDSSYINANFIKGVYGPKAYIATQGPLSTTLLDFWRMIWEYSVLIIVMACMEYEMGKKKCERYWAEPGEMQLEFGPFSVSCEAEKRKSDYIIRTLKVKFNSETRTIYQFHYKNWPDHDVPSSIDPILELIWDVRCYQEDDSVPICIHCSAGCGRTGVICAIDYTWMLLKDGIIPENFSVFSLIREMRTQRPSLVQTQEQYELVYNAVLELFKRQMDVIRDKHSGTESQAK
Put plainly: Lyp enzymatic assay, IC50 measurements. The class given is biochemical. The note with it: compared with compound 7 (analogue lacks the nitro group). The gist of the method: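 GST-fused Lyp catalytic domain (residues 2–309) was expressed in E. coli BL21 DE3 and purified by glutathione affinity and Superdex S-200. DiFMUP hydrolysis was measured at 48 μM substrate (Km) and 30°C in 20 mM Bis-Tris pH 6.0 (ionic strength 20 mM, NaCl) with 1 mM DTT, 1% PEG 8000 and 5% DMSO. Initial rates were read at ex 360/em 460 nm and corrected with a no-enzyme control. IC50 came from fitting relative activity against inhibitor concentration.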

This note sets out measurements from PMC3102533 (ChemMedChem, 2009).

Take `O=C(Nc1ccc(I)cc1C(=O)O)c1ccccc1` [2-benzamido-5-iodobenzoic acid]: the “fold less inhibitory activity against Lyp” value worked out at 157 fold.
